Data: ChEMBL document CHEMBL1152218, “New acridone-4-carboxylic acid derivatives as potential inhibitors of hepatitis C virus infection” (Bioorg Med Chem, 2008)
Active and inactive are the calls of the source. The calls are words filed in the database; no cut-off is given here.

Experiments:
[1] = tested on: Hepatitis C virus; assay: Antiviral activity against HCV subtype 1a in Huh7 cells assessed as reduction of viral RNA replication; type: functional, organism-based, Hepacivirus hominis; conditions: Huh-7
In short: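 Subgenomic HCV replicon (luciferase) in Huh-7 cells; compounds at 1 to 200 µM, with at least three experiments and three replicates per concentration. Luminescence is expressed as percent of control wells containing 1–2% DMSO. EC50 is the concentration that reduces luminescence by 50%.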

[2] = tested on: Escherichia phage T7; assay: Inhibition of T7 RNA polymerase activity assessed as blockade of DNA transcription
In short: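 In vitro transcription with T7 RNA polymerase, using 0.5 µg EcoRI-cut pTZ19R carrying a 341 bp insert as template. The reaction contained 2 mM of each NTP, 1 U/µl RNase inhibitor and 12 U enzyme in 40 mM Tris-HCl pH 7.9, 6 mM MgCl2, 2 mM spermidine, 10 mM NaCl and 10 mM DTT. Incubation was 1 h at 37 °C. Products were run on 1.2% agarose with EtBr, and IC99 was obtained by band densitometry.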

[3] = Inhibition of HCV NS3 helicase activity by fluorimetric assay; parameters: species or system Hepacivirus hominis
In short: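 Direct fluorometric assay of NS3 helicase unwinding, run at 37 °C. IC50 is the inhibitor concentration that reduces helicase activity by 50%.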

[4] = Cytotoxicity against human HuH7 cells by XTT assay; type: cell-based, Huh-7
In short: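 Huh-7 cells carrying the HCV replicon were grown with serial dilutions (1 to 200 µM) for 3 days at 37 °C. XTT-PMS staining followed for 3–4 h at 37 °C. Absorbance was read at 450 nm against a 690 nm reference, with cell-free blank wells subtracted. Growth is expressed as percent of 1–2% DMSO controls, and CC50 is the concentration giving 50% growth inhibition.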

[5] = Binding affinity to dsRNA assessed as inhibition of ethidium bromide RNA intercalation at 20 uM by RNA migration retardation assay
[6] = Binding affinity to dsRNA assessed as inhibition of ethidium bromide RNA intercalation by RNA migration retardation assay
[7] = tested on: Nucleic Acid; assay: Binding affinity to HCV con1 dsDNA assessed as inhibition of ethidium bromide DNA intercalation at 500 uM by DNA migration retardation assay; type: nucleic-acid assay; conditions: Hepacivirus hominis
[8] = Selectivity index, ratio of CC50 for human HuH7 cells to IC50 for HCV subtype 1a; type: functional, Huh-7
In short: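 The ratio CC50/EC50 comes from the XTT cytotoxicity assay and the luciferase replicon assay, both run in replicon-bearing Huh-7 cells.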

[9] = tested on: Hepacivirus hominis; assay: Inhibition of HCV NS3 helicase activity in presence of increasing concentration of double stranded DNA substrate at 33 uM
In short: (§1)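 Fluorometric NS3 helicase assay at 37 °C. Inhibitor was held at a constant concentration while the dsDNA substrate concentration was increased. Activity is expressed as percent of the same reaction with DMSO in place of inhibitor.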

[10] = tested on: Nucleic Acid; assay: Binding affinity to HCV con1 dsDNA assessed as inhibition of ethidium bromide DNA intercalation by DNA migration retardation assay; type: nucleic-acid assay; conditions: Hepacivirus hominis
[11] = tested on: Hepacivirus hominis; assay: Inhibition of HCV NS3 helicase activity in presence of increasing concentration of double stranded DNA substrate at 5 uM; in short: as §1
[12] = tested on: Hepacivirus hominis; assay: Inhibition of HCV NS3 helicase activity in presence of increasing ATP concentration
In short: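 Fluorometric NS3 helicase assay, run at 37 °C, with IC50 determined at each of three ATP concentrations. Activity is expressed as percent of the same reaction with DMSO in place of inhibitor.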

[13] = tested on: Hepacivirus hominis; assay: Inhibition of HCV NS3 helicase activity in presence of increasing concentration of double stranded DNA substrate at 10 uM; in short: as §1

EC50 [1] [µM] | IC99 [2] [µM] | IC50 [3] [µM] | Activity [5] | Activity [6] | Activity [7] | Activity [9] | Activity [10] | Activity [11] | Activity [12] | Activity [13] | Structure (SMILES) | CC50 [4] [µM] | Ratio CC50/EC50 [8]
1.4 |  |  |  |  |  |  |  |  |  |  | [N-]=[N+]=N[C@]1(CO)O[C@@H](n2ccc(N)nc2=O)[C@H](O)[C@@H]1O [4'-AZIDOCYTIDINE] |  | 
 | > 100 | > 100 |  |  |  |  |  |  |  |  | O=C(c1cccc2c(=O)c3ccccc3[nH]c12)N1CCOCC1 |  | 
> 100 | 10 | > 100 | inactive | inactive | inactive |  |  |  |  |  | Cc1ccc(NC(=O)c2cccc3c(=O)c4ccccc4[nH]c23)cc1 | > 100 | 
 | 80 | > 100 |  |  |  |  |  |  |  |  | CN(C)CCNC(=O)c1cccc2c(=O)c3ccccc3[nH]c12 |  | 
5.6 | 40 | > 100 | inactive | inactive |  |  |  |  |  |  | Cc1cccc(NC(=O)c2cccc3c(=O)c4ccccc4[nH]c23)c1 | 5.5 | 1
4.3 | > 100 | > 100 | inactive |  |  |  |  |  |  |  | O=C(NCc1ccccn1)c1cccc2c(=O)c3ccccc3[nH]c12 | 10.2 | 2.4
11.1 | 80 | 20.2 | Active |  |  | inactive | Active |  |  |  | Cc1cccnc1NC(=O)c1cccc2c(=O)c3ccccc3[nH]c12 | 39.2 | 3.5
19 | 80 | > 100 |  |  |  |  |  |  |  |  | Cc1ccccc1NC(=O)c1cccc2c(=O)c3ccccc3[nH]c12 | 99.3 | 5.2
6.5 | 40 | 6.2 |  |  |  |  |  | inactive | inactive |  | Cc1ccnc(NC(=O)c2cccc3c(=O)c4ccccc4[nH]c23)c1 | 7 | 1.1
12.9 | 40 | > 100 |  |  |  |  |  |  |  |  | O=C(Nc1ccccc1)c1cccc2c(=O)c3ccccc3[nH]c12 | 90.9 | 7.1
 | > 100 | > 100 |  |  |  |  |  |  |  |  | O=C(NCCCN1CCOCC1)c1cccc2c(=O)c3ccccc3[nH]c12 |  | 
 | > 100 | > 100 |  |  |  |  |  |  |  |  | O=C(c1cccc2c(=O)c3ccccc3[nH]c12)N1CCCCC1 |  | 
10.2 | 40 | 3.8 | Active |  |  |  | Active | inactive |  |  | O=C(Nc1ccccn1)c1cccc2c(=O)c3ccccc3[nH]c12 | 412 | 40.5
9 | 20 | 8.9 | Active |  |  |  | Active |  |  | inactive | O=C(Nc1ccncc1)c1cccc2c(=O)c3ccccc3[nH]c12 | 175 | 19.4
